Screening results from PubChem.
hIAP inh: human IAP inhibition | inhibition, % at 10 µM | P09923 | purified IAP, CDP-Star luminescence, 30 min | AID 2544 | 330,000 tested, 0.12% active;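 active = inhibition reaching a set limit with compound at 10 µM in the primary screen, cut at about 35% in these data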;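 note: plate controls were DMSO wells with enzyme for no effect and no-enzyme buffer wells for full effect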
Target sequence (P09923 whole entry, looked up): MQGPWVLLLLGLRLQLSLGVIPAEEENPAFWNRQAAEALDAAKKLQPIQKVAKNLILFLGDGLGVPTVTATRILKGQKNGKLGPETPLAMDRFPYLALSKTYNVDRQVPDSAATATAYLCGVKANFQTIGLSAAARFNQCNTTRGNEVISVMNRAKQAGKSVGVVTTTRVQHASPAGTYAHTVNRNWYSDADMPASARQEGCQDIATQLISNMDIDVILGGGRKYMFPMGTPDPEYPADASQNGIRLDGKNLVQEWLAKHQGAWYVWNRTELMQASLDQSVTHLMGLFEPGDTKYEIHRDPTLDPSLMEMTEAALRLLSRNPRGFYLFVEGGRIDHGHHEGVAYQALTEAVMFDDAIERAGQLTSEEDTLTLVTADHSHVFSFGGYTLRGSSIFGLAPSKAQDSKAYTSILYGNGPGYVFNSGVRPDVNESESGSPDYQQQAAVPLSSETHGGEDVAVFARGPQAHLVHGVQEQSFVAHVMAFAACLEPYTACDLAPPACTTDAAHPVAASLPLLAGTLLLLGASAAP
mIAP activ: increases mouse intestinal alkaline phosphatase activity; muIAP, CDP-Star luminescence, 30 min; active compounds read high; 1 = vehicle-only enzyme signal, 0 = enzyme-free wells; activation factor at 10 µM; 330,000 tested, 0.24% active; AID 2805;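 active = activation factor of at least 2 at 20 µM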
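Assay system: mouse IAP enzyme; Reagent: CDP-Star chemiluminescent phosphatase substrate; Compound: DMSO-dissolved test compounds; Incubation: 30 min, room temperature; Technique: luminescence from enzymatic CDP-Star hydrolysis; Controls: DMSO-only wells and no-enzyme negative control.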
hIAP act: increases human intestinal alkaline phosphatase activity | purified human IAP, CDP-Star luminescence, 30 min; active compounds read high; 1 = vehicle-only enzyme, 0 = enzyme-free background | AID 2524 | 330,000 tested, 0.16% active | activation factor at 10 µM | P09923;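 active = activation factor of the enzyme at least 2-fold when tested at 20 µM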
bIAP act: increases bovine intestinal alkaline phosphatase activity. purified bovine IAP, CDP-star luminescence, 30 min; active compounds read high; fold of DMSO-control signal, blank-subtracted. activation factor at 20 µM. 200,000 tested, 0.17% active. AID 1016;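 active = activation factor of 2 or more at 20 µM, a signal rise over negative controls twice the positive control's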
mIAP inh: blocks mouse intestinal alkaline phosphatase | purified mouse IAP, CDP-Star luminescence, 30 min | inhibition, % at 10 µM | AID 2806 | 330,000 tested, 0.2% active;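 active = inhibition of at least 40% at 10 µM in the primary screen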;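 note: plate controls were DMSO with enzyme for no effect and no enzyme wells for full effect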
bIAP inh: blocks bovine intestinal alkaline phosphatase activity; 190,000 tested, under 10 active; inhibition, % at 20 µM; purified bovine IAP, CDP-star luminescence, 30 min;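 active = over 50% inhibition of intestinal alkaline phosphatase at 20 µM in the single-dose screen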
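test system = bovine IAP enzyme | medium = DEA buffer 100 mM, pH 9.8, with MgCl2 1.0 mM, ZnCl2 0.02 mM | detection = luminescence | dosing = single compound dose of 20 µM, 2% DMSO final | incubation = 30 min reaction at room temperature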
mIAP inh conf: mouse IAP inhibition confirmation | shares compounds with mIAP inh | purified mouse IAP, CDP-Star luminescence, 30 min | inhibition, % at 10 µM | 11,000 tested, 4.7% active | AID 434971;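 active = inhibition of at least 40% at 10 µM in either of the two replicates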;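 note: plate controls were DMSO wells with enzyme for no effect and buffer wells lacking enzyme for full effect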
* hit, by the source's call. This is a sample that favours compounds with a hit; in the whole collection about 0.79% have one here.

Results for O=C1S/C(=C\c2cccs2)C(=O)N1c1ccc(O)cc1 ?
hIAP inh: -17.0; mIAP activ: 0.941; hIAP act: 1.17; mIAP inh: 5.9

Results for Cc1cccc(NC(=S)NC2CC3CCCC(C2)N3CC(C)C)c1 (stereo unspecified) ?
hIAP inh: 7.3; mIAP activ: 2.54*; hIAP act: 0.927; bIAP act: 1; mIAP inh: -153.9; bIAP inh: 1.2; mIAP inh conf: -144.8

Results for CCS(=O)(=O)N1CCC(NC(=O)C(Cc2ccc(OC)c(OC)c2)NC(C)=O)CC1 (stereo unspecified) ?
hIAP inh: 1.6; mIAP activ: 1.15; hIAP act: 0.984; mIAP inh: -15.1

Results for Cc1cc(C)n(C(C)CNS(=O)(=O)c2ccc(Cl)cc2)n1 (stereo unspecified) ?
hIAP inh: -14.7; mIAP activ: 1.04; hIAP act: 1.15; mIAP inh: -3.9

Results for C=C(C)c1cccc(C(C)(C)NC(=O)NC(c2ccccc2)c2ccc(OC)cc2)c1 (stereo unspecified) ?
hIAP inh: -81.9; mIAP activ: 12*; hIAP act: 1.82; bIAP act: 0.9; mIAP inh: inactive; bIAP inh: 5.4; mIAP inh conf: -358.7

What do the screens show for `O=C(Nc1cnn(Cc2ccccc2)c1)NC12CC3CC(CC(C3)C1)C2`?
hIAP inh: 16.4; mIAP activ: 2.12*; hIAP act: 0.837; bIAP act: 1; mIAP inh: -112.2; bIAP inh: 4.0; mIAP inh conf: -104.8

What do the screens show for `Nc1ccncc1N`?
hIAP inh: -21.0; mIAP activ: 0.285; hIAP act: 1.21; mIAP inh: 71.5*; mIAP inh conf: 74.9*

What do the screens show for `O=[N+]([O-])/C(=C\Nc1ccc(F)cc1F)S(=O)(=O)c1ccccc1`?
hIAP inh: -6.7; mIAP activ: 1.06; hIAP act: 1.07; mIAP inh: -5.6

What do the screens show for `COc1cc(OC)c2c(c1O)OC(c1ccccc1)CC2=O` (stereo unspecified)?
hIAP inh: 3.0; mIAP activ: 0.463; hIAP act: 0.97; bIAP act: 0.9; mIAP inh: 53.7*; bIAP inh: 8.4; mIAP inh conf: 62.2*

How did Nc1nc(-c2ccco2)c(-c2ccco2)s1 do in these assays?
hIAP inh: 24.8; mIAP activ: 0.327; hIAP act: 0.752; bIAP act: 0.8; mIAP inh: 67.3*; bIAP inh: 22.2; mIAP inh conf: 69.0*

Results for COc1cc(C2C(C(=O)c3ccc(C)o3)=C(O)C(=O)N2CCN2CCOCC2)ccc1OCCC(C)C (stereo unspecified) ?
hIAP inh: 8.1; mIAP activ: 0.95; hIAP act: 0.919; mIAP inh: 5.0

How did Cn1c(=O)c2c(nc(NC3CCCCC3)n2CC(=O)C23CC4CC(CC(C4)C2)C3)n(C)c1=O do in these assays?
hIAP inh: -23.4; mIAP activ: 2*; hIAP act: 1.23; bIAP act: 1; mIAP inh: -100.1; bIAP inh: -0.7; mIAP inh conf: -464.6

What do the screens show for `Cc1cc(Cn2nc(-c3ccccc3)cc2C(=O)NCc2cccc(Br)c2)on1`?
hIAP inh: -10.1; mIAP activ: 3.99*; hIAP act: 1.1; mIAP inh: -299.4; mIAP inh conf: -229.5

What do the screens show for `O=C(Oc1ccc(/C=N/NC(=O)c2ccco2)cc1)c1ccccc1`?
hIAP inh: -1.6; mIAP activ: 1.01; hIAP act: 1.02; mIAP inh: -0.8

How did COc1ccc(-c2nn(-c3ccccc3)cc2C(=O)NC2CC2)cc1 do in these assays?
hIAP inh: 3.4; mIAP activ: 0.959; hIAP act: 0.966; mIAP inh: 4.1

What do the screens show for `COC(=O)c1cc(-c2ccccc2)n[nH]1`?
hIAP inh: -2.8; mIAP activ: 1.02; hIAP act: 1.03; bIAP act: 1; mIAP inh: -2.2; bIAP inh: 4.6
